ChEMBL document CHEMBL1782010, “Synthesis and evaluation of quinoxaline derivatives as potential influenza NS1A protein inhibitors” (Bioorg Med Chem Lett, 2011)
The source made the active and inactive calls. The rule behind the calls is not given here.

Legend:
[1] = system: Influenza A virus (A/udorn/1972(H3N2)); assay: Inhibition of Influenza A/Udorn/72/H3N2 full length GST-tagged NS1A/FAM-double strand RNA-interaction at 50 uM after 1 hr by fluorescence polarization assay
In short: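 Fluorescence polarization: carboxyfluorescein-labelled dsRNA (FAM-dsRNA) probe binds NS1A protein, which raises polarization. Disruption of binding read at 50 μM compound and reported as % binding. Run in duplicate; values averaged.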

[2] = system: Nucleic Acid; assay: Binding affinity to double strand RNA assessed as compound intercalation to double strand RNA at 50 uM after 1 hr by fluorescence polarization assay; format: nucleic-acid assay
In short: (§1)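 Counter-screen of FAM-dsRNA alone, with no NS1A target, by an analogous fluorescence polarization assay at 50 μM compound. Reported as % intercalation: a positive sign means intercalation into the dsRNA, a negative sign means denaturation of the dsRNA to single strands. Duplicates averaged.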

[3] = system: Nucleic Acid; assay: Binding affinity to double strand RNA assessed as denaturation of double strand RNA to single strand RNA at 50 uM after 1 hr by fluorescence polarization assay; format: nucleic-acid assay; in short: as §1
[4] = Inhibition of Influenza A/Udorn/72/H3N2 full length GST-tagged NS1A/FAM-dsRNA-interaction after 1 hr by fluorescence polarization assay; set-up: species or system Influenza A virus (A/udorn/1972(H3N2))
In short: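 Dose-dependent version of the FAM-dsRNA/NS1A fluorescence polarization binding assay. The rise in polarization on probe binding to NS1A gives the read-out, and IC50 is taken from the dose-response. Run in duplicate; values averaged.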

[5] = system: Influenza A virus; assay: Antiviral activity against Influenza A/Udorn/72 virus infected in MDCK cells assessed as reduction of plaque forming unit at 60 uM treated 1 hr after infection measured after 36 hrs by plaque assay; format: functional, organism-based; conditions: Influenza A virus (A/udorn/1972(H3N2))
In short: (§2)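 MDCK cells infected with influenza A/Udorn/72, either at MOI 5 (single-cycle growth) or at MOI 0.001 (multiple-cycle growth). After 1 h infection, growth medium containing compound diluted in DMSO was added; control received 0.1% DMSO. Virus yield was followed over time as growth curves.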

[6] = system: Influenza A virus; assay: Antiviral activity against Influenza A/Udorn/72 virus infected in MDCK cells assessed as inhibition of viral growth at 30 uM treated 1 hr after infection measured up to 15 hrs by plaque assay relative to control; format: functional, Influenza A virus (A/udorn/1972(H3N2)); in short: as §2

Compound	inhibition [1] [%]	Activity [2] [%]	Activity [3] [%]	also measured
Oc1ccccc1-c1nc2ccccc2nc1-c1ccccc1O	-0.9	-1	–	–
Oc1ccc2nc(-c3ccccc3O)c(-c3ccccc3O)nc2c1	10.9	0.9	–	–
COc1ccc2nc(-c3ccccc3OC)c(-c3ccccc3OC)nc2c1	4.4	–	-5	–
COc1ccc(CNC(=O)c2ccc3nc(-c4ccco4)c(-c4ccco4)nc3c2)cc1OC	39.5	5.6	–	–
COc1cc(CNC(=O)c2ccc3nc(-c4ccco4)c(-c4ccco4)nc3c2)cc(OC)c1OC	53.6	–	-4.7	–
O=C(O)c1ccc2nc(-c3ccco3)c(-c3ccco3)nc2c1	60.9	5.8	–	–
Oc1ccc(-c2nc3ccc(O)cc3nc2-c2ccc(O)cc2)cc1	38.8	29.5	–	–
COC(=O)CNC(=O)c1ccc2nc(-c3ccco3)c(-c3ccco3)nc2c1	26.7	–	-27.9	–
Oc1cccc(-c2nc3ccccc3nc2-c2cccc(O)c2)c1	10.9	–	-4.8	–
O=C(NCc1ccccc1F)c1ccc2nc(-c3ccco3)c(-c3ccco3)nc2c1	11.6	–	-11.3	–
c1ccc(-c2nc3ccccc3nc2-c2ccccn2)nc1	-3.1	2.3	–	–
O=[N+]([O-])c1ccc2nc(-c3cccc(O)c3)c(-c3cccc(O)c3)nc2c1	42.8	–	-15.8	–
COc1ccccc1-c1nc2ccccc2nc1-c1ccccc1OC	5	–	-6.7	–
COc1ccccc1CNC(=O)c1ccc2nc(-c3ccco3)c(-c3ccco3)nc2c1	29.5	–	-17.7	–
O=C(O)c1ccc2nc(-c3ccc(O)cc3)c(-c3ccc(O)cc3)nc2c1	13.3	–	-7.7	–
COc1cccc(-c2nc3ccc(OC)cc3nc2-c2cccc(OC)c2)c1	7.2	–	-8.4	–
O=C(O)c1ccc2nc(-c3ccc4c(c3)OCO4)c(-c3ccc4c(c3)OCO4)nc2c1	23.2	–	-4.8	–
COC(=O)c1ccc(CNC(=O)c2ccc3nc(-c4ccco4)c(-c4ccco4)nc3c2)cc1	47.9	8.8	–	–
c1ccc2nc(-c3ccc4c(c3)OCO4)c(-c3ccc4c(c3)OCO4)nc2c1	1.5	7.9	–	–
O=[N+]([O-])c1ccc2nc(-c3ccc4c(c3)OCO4)c(-c3ccc4c(c3)OCO4)nc2c1	56.6	24.4	–	–
COc1ccc2nc(-c3ccco3)c(-c3ccco3)nc2c1	54.3	-3.2	–	–
COc1ccc(-c2nc3ccc(C(=O)O)cc3nc2-c2ccc(OC)cc2)cc1	4.5	–	-4.8	–
COc1ccc(CNC(=O)c2ccc3nc(-c4ccco4)c(-c4ccco4)nc3c2)cc1	44	7.6	–	–
COc1ccccc1-c1nc2ccc(C(=O)O)cc2nc1-c1ccccc1OC	2.8	–	-2.5	–

Compound	inhibition [1] [%]	Activity [2] [%]	Activity [3] [%]	also measured
COc1cccc(-c2nc3ccccc3nc2-c2cccc(OC)c2)c1	1.4	–	-6	–
O=[N+]([O-])c1ccc2nc(-c3ccccn3)c(-c3ccccn3)nc2c1	7.8	–	-5.6	–
O=C(NCc1cccc(F)c1)c1ccc2nc(-c3ccco3)c(-c3ccco3)nc2c1	13.6	–	-11.6	–
O=C(O)c1ccc2nc(-c3ccccn3)c(-c3ccccn3)nc2c1	15.7	2.9	–	–
O=C(NCc1ccccn1)c1ccc2nc(-c3ccco3)c(-c3ccco3)nc2c1	64.7	–	-9.6	IC50 [4]: 43.3 µM
O=C(O[C@@H]1Cc2c(O)cc(O)cc2O[C@@H]1c1cc(O)c(O)c(O)c1)c1cc(O)c(O)c(O)c1	89	–	–	–
Oc1cccc(-c2nc3ccc(O)cc3nc2-c2cccc(O)c2)c1	25	18.2	–	–
COc1cccc(-c2nc3ccc(C(=O)O)cc3nc2-c2cccc(OC)c2)c1	9.1	–	-4.4	–
c1coc(-c2nc3ccccc3nc2-c2ccco2)c1	7.3	–	-23.7	–
COc1ccc(-c2nc3ccc(OC)cc3nc2-c2ccc(OC)cc2)cc1	1.8	5.7	–	–
O=C(O)c1ccc2nc(-c3cccc(O)c3)c(-c3cccc(O)c3)nc2c1	28.7	-3.4	–	–
COc1ccc(-c2nc3ccc([N+](=O)[O-])cc3nc2-c2ccc(OC)cc2)cc1	–	113	–	–
O=[N+]([O-])c1ccc2nc(-c3ccc(O)cc3)c(-c3ccc(O)cc3)nc2c1	19.5	–	-32	–
COc1ccc(-c2nc3ccccc3nc2-c2ccc(OC)cc2)cc1	0.5	1.4	–	–
O=[N+]([O-])c1ccc2nc(-c3ccco3)c(-c3ccco3)nc2c1	25.5	25.9	–	–
O=C(NCc1cccs1)c1ccc2nc(-c3ccco3)c(-c3ccco3)nc2c1	8.2	–	-10.5	–
COc1cccc(CNC(=O)c2ccc3nc(-c4ccco4)c(-c4ccco4)nc3c2)c1	74	4.5	–	IC50 [4]: 6.2 µM
Oc1ccc(-c2nc3ccccc3nc2-c2ccc(O)cc2)cc1	10.2	8.5	–	–
O=C(NCc1ccco1)c1ccc2nc(-c3ccco3)c(-c3ccco3)nc2c1	79.5	5.9	–	Activity [5]: inactive; fold change (FC) [6]: 10; IC50 [4]: 3.5 µM
COC(=O)c1ccc2nc(-c3ccco3)c(-c3ccco3)nc2c1	76	–	-12.3	IC50 [4]: 74.8 µM
COc1cccc(-c2nc3ccc([N+](=O)[O-])cc3nc2-c2cccc(OC)c2)c1	1.5	1.9	–	–
O=C(NCc1ccc(F)cc1)c1ccc2nc(-c3ccco3)c(-c3ccco3)nc2c1	49	6.3	–	–
COc1ccccc1-c1nc2ccc([N+](=O)[O-])cc2nc1-c1ccccc1OC	6.7	–	-3.7	–
